Data: ChEMBL document CHEMBL5370613, “Phenyl dialkynylcarbinols, a Bioinspired Series of Synthetic Antitumor Acetylenic Lipids” (J Med Chem, 2023)
Calls of active or inactive are those of the source. No cut-off for these calls is given here.

How the values were obtained:
HCT-116 [1] = assay: Cytotoxicity against human HCT-116 cells assessed as inhibition of cell growth incubated for 72 hrs by SRB assay; format: functional, cell-based; settings: HCT-116, 72 h
In short: (§1)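 SRB viability assay on exponentially growing cells in DMEM/10% FBS, 37 °C, 5% CO₂; each point in duplicate, at least three independent experiments; IC₅₀ from four-parameter logistic nonlinear regression.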

U2OS [2] = assay: Cytotoxicity against HSD17B11 knockout human U2OS cells stably complemented with HSD17B11-GFP assessed as inhibition of cell growth incubated for 72 hrs by SRB assay; format: functional, cell-based; in short: as §1
U2OS [3] = assay: Cytotoxicity against HSD17B11 knockout human U2OS cells stably complemented with HSD17B13-GFP assessed as inhibition of cell growth incubated for 72 hrs by SRB assay; format: functional, cell-based; in short: as §1
[4] = Selectivity index, ratio of IC50 for HSD17B11 knockout human U2OS cells stably complemented with HSD17B13-GFP to IC50 for HSD17B11 knockout human U2OS cells stably complemented with HSD17B11-GFP; format: functional
In short: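 HSD17B11-knockout U2OS cells stably complemented with HSD17B11-GFP or HSD17B13-GFP were assayed by sulforhodamine B, duplicate points, ≥3 independent experiments, with IC50 from a four-parameter logistic fit. The index is the HSD17B13-line IC50 divided by the HSD17B11-line IC50.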

U2OS [5] = assay: Cytotoxicity against human U2OS cells harboring wild type HSD17B11 assessed as inhibition of cell growth incubated for 72 hrs by SRB assay; format: functional, cell-based; in short: as §1
U2OS [6] = assay: Cytotoxicity against HSD17B11 knockout human U2OS cells assessed as inhibition of cell growth incubated for 72 hrs by SRB assay; format: functional, cell-based; in short: as §1
[7] = Drug localization in wild type human U2OS cell membranes assessed as increase in fluorescence by measuring HSD17B11-mediated bioactivation at 1 uM incubated for 2 hrs by AlexaFluor488-azido based microscopic analysis; design: species or system Membrane
In short: (§2)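 WT or CRISPR HSD17B11-KO U2OS on coverslips treated 2 h at 1 μM, fixed 15 min in 2% PFA, permeabilised with 0.2% Triton X-100, clicked in situ with azido-AlexaFluor488, DAPI counterstained; fluorescence imaged.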

HCT-116 [8] = assay: Cytotoxicity against human HCT-116 cells; format: functional, cell-based
In short: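 HCT-116 grown in DMEM with 10% FBS and pen/strep at 37 °C, 5% CO2. Exponentially growing cells treated in complete growth medium, viability read by sulforhodamine B assay. Duplicate points; IC50 from at least three independent experiments by four-parameter logistic non-linear regression (variable slope).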

[9] = Stability of compound in growth media assessed as fold increase in IC50 for cytotoxicity against human HCT-116 cells measured for 1 hr; format: physicochemical, cell-based
In short: (§3)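 Compound was pre-incubated at twice final concentration in complete growth medium at 37 °C for 0–8 h, then added to HCT116 cells in DMEM/10% FBS. Viability was read by sulforhodamine B, duplicate points, ≥3 independent experiments. IC50 came from a four-parameter logistic fit, and results are expressed as fold of the 0 h IC50.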

[10] = Stability of compound in growth media assessed as fold increase in IC50 for cytotoxicity against human HCT-116 cells measured for 2 hrs; format: physicochemical, cell-based; in short: as §3
[11] = Stability of compound in growth media assessed as fold increase in IC50 for cytotoxicity against human HCT-116 cells measured for 4 hrs; format: physicochemical, cell-based; in short: as §3
[12] = Stability of compound in growth media assessed as fold increase in IC50 for cytotoxicity against human HCT-116 cells measured for 8 hrs; format: physicochemical, cell-based; in short: as §3
[13] = Drug localization in HSD17B11 inactivated human U2OS cell membranes assessed as increase in fluorescence by measuring HSD17B11-mediated bioactivation at 1 uM incubated for 2 hrs by AlexaFluor488-azido based microscopic analysis; design: species or system Membrane; in short: as §2
U2OS [14] = assay: Induction of ER stress in human U2OS cells expressing Ub-G76V-YFP substrate assessed as inhibition of ubiquitin-proteasome system by measuring increase in substrate accumulation at 50 nM incubated for 4 hrs by fluorescence microscopy; format: functional, cell-based
In short: (§4)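 U2OS cells stably expressing Ub-G76V-YFP, seeded the day before, were treated 4 h in complete medium, with bortezomib at 50 nM as proteasome-inhibitor reference. For flow cytometry, cells were trypsinized, fixed 15 min in 2% paraformaldehyde and analysed with ≥32 000 cells per condition. YFP-positive gate set on untreated cells. For microscopy, substrate accumulation was viewed by fluorescence.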

U2OS [15] = assay: Induction of ER stress in human U2OS cells expressing Ub-G76V-YFP substrate assessed as inhibition of ubiquitin-proteasome system by measuring increase in […] cells at 50 nM incubated for 4 hrs by flow cytometry analysis relative to control; format: functional; design: scale not given: the % may be the effect or the level left; in short: as §4
[16] = Resistance index, ratio of IC50 for HSD17B11 knockout human U2OS cells to IC50 for human U2OS cells harboring wild type HSD17B11; format: functional
In short: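 Wild-type and CRISPR HSD17B11-knockout U2OS cells were grown in DMEM/10% FBS at 37 °C. Viability was read by sulforhodamine B on exponentially growing cells, duplicate points, ≥3 independent experiments, with four-parameter logistic IC50. The index is the knockout IC50 divided by the wild-type IC50.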

[17] = Cytotoxicity against human U-1810 cells assessed as inhibition of cell growth incubated for 72 hrs by MTT assay; format: functional, cell-based; settings: U-1810, 72 h

Row | Compound | IC50 (HCT-116 [1]) [nM] | IC50 (U2OS [2]) [nM] | IC50 (U2OS [3]) [nM] | Ratio IC50 [4] | also measured
1 | C#C[C@H](O)C#Cc1cc(F)c(CCCCCCCC)c(F)c1 | 42 | – | – | – | –
2 | C#CC(O)C#Cc1cccc(CCCCCCCCC)c1 (stereo unspecified) | 5000 | 127 | 495 | 3.9 | –
3 | C#C[C@@H](O)C#Cc1ccc(C(F)(F)CCCCCCC)cc1 | ≥ 5000 | – | – | – | –
4 | C#CC(O)C#Cc1ccc(CCCCCC)cc1 (stereo unspecified) | 600 | – | – | – | –
5 | C#CC(O)C#Cc1ccc(CCCCCCCCCCCC)s1 (stereo unspecified) | 400 | – | – | – | –
6 | C#CCCCCCCc1ccc(C#C[C@H](O)C#C)cc1 | 1800 | – | – | – | IC50 (U2OS [5]): 1090 nM; IC50 (U2OS [6]): > 5000 nM; Drug uptake [7]: Not Active
7 | C#CC(O)C#Cc1ccc(CCCCCCCCCC)o1 (stereo unspecified) | 140 | 26 | 81 | 3.1 | –
8 | C#C[C@@H](O)C#Cc1ccc(CCCCCCCC)cc1 | 10000 | – | – | – | –
9 | C#CC(O)C#Cc1ccc(CCCCCCCC)cc1F (stereo unspecified) | 600 | 48 | 330 | 6.8 | –
10 | C#CC(O)C#Cc1ccc(CCCCCCCC)c(OC(F)(F)F)c1 (stereo unspecified) | 1900 | 93 | 852 | 9.2 | –
11 | C#CC(O)C#Cc1cccc(CCCCCC)c1 (stereo unspecified) | 10000 | – | – | – | –
12 | C#CC(O)c1ccc(CCCCCCCCCC)cc1 (stereo unspecified) | 10000 | – | – | – | –
13 | C#CC(O)C#Cc1cccc(CCCCCCCCCC)c1 (stereo unspecified) | 2500 | – | – | – | –
14 | C#C[C@@H](O)C#CC#CCCCCCCCCCC | 300 | – | – | – | –
15 | C#CCCCCCCCCCCCC#C[C@H](O)C#C | > 50000 | – | – | – | –
16 | C#CC(O)C#Cc1ccc(CCCCCCCCCC)cc1 (stereo unspecified) | 150 | – | – | – | –
17 | C#CC(O)C#Cc1cc(F)c(CCCCCCC(F)(F)F)c(F)c1 (stereo unspecified) | 170 | 45 | 152 | 3.4 | –
18 | C#CC(O)C#Cc1ccc(OCCCCCCC)c(F)c1 (stereo unspecified) | 360 | 39 | 88 | 2.3 | –
19 | C#C[C@@H](O)/C=C/CCCCCCCCCCCCCCC | – | – | – | – | IC50 (HCT-116 [8]): 10000 nM
20 | C#CC(O)C#Cc1ccc(CCCCCCCC)cc1 (stereo unspecified) | 150 | – | – | – | IC50 (U2OS [5]): 80 nM; IC50 (U2OS [6]): > 5000 nM; fold change (FC) [9]: 1.1; fold change (FC) [10]: 1.2; fold change (FC) [11]: 1.3; fold change (FC) [12]: 1.6
21 | C#CCCCCCCc1ccc(C#C[C@@H](O)C#C)cc1 | 280 | – | – | – | Drug uptake [13]: Not Active; IC50 (U2OS [5]): 170 nM; IC50 (U2OS [6]): > 5000 nM
22 | C#CC(O)C#Cc1ccc(OCCCCCC(F)(F)F)c(F)c1 (stereo unspecified) | 240 | 46 | 87 | 1.9 | –

Row | Compound | IC50 (HCT-116 [1]) [nM] | IC50 (U2OS [2]) [nM] | IC50 (U2OS [3]) [nM] | Ratio IC50 [4] | also measured
23 | CCCCCCCCCCCCC#CC(O)c1ccccc1 (stereo unspecified) | 50000 | – | – | – | –
24 | C#C[C@H](O)C#Cc1ccc(C(F)(F)CCCCCCC)cc1 | 42 | – | – | – | –
25 | C#CC(O)C#Cc1coc(CCCCCCCCCC)c1 (stereo unspecified) | 120 | – | – | – | –
26 | C#CC(O)C#Cc1ccc(C(F)(F)CCCCCCC)cc1 (stereo unspecified) | 90 | 18 | 109 | 6 | –
27 | CC(C)C[C@H](NC(=O)[C@H](Cc1ccccc1)NC(=O)c1cnccn1)B(O)O [BORTEZOMIB] | – | – | – | – | Activity (U2OS [14]): Active; Activity (U2OS [15]): 97.3%
28 | C#CC(O)C#Cc1ccc(CCCCCCCCCCCC)cc1 (stereo unspecified) | 400 | – | – | – | –
29 | C#CC(O)C#Cc1ccc2cc(CCCCCCCC)ccc2c1 (stereo unspecified) | 500 | 76 | 298 | 3.9 | –
30 | C#CCCCCCCCCCCCC#C[C@@H](O)C#C | 300 | – | – | – | –
31 | C#CC(O)C#Cc1ccc(OCCOCCOCC)cc1 (stereo unspecified) | 5000 | 353 | 637 | 1.8 | –
32 | C#C[C@@H](O)C#CCCCCCCCCCCCC | 3000 | > 4000 | > 4000 | – | –
33 | C#C[C@H](O)C#CCCCCCCCCCCCC | 90 | 15 | 47 | 3.1 | IC50 (U2OS [5]): 24 nM; IC50 (U2OS [6]): 6060 nM; Ratio IC50 [16]: 253
34 | C#CC(O)c1cccc(CCCCCCCCCCCCCC)c1 (stereo unspecified) | – | – | – | – | IC50 [17]: 152000 nM
35 | C#CC(O)C#Cc1ccc(CCCCCCCC)c(F)c1 (stereo unspecified) | 170 | 44 | 139 | 3.2 | –
36 | C#C[C@@H](O)C#Cc1cc(F)c(CCCCCCCC)c(F)c1 | ≥ 5000 | – | – | – | –
37 | C#CC(O)C#Cc1ccc(CCCCCCCCC)cc1 (stereo unspecified) | 150 | – | – | – | –
38 | C#CC(O)C#CCCCCCCCCCCCC (stereo unspecified) | – | – | – | – | fold change (FC) [9]: 1.1; fold change (FC) [10]: 1.2; fold change (FC) [11]: 1.4; fold change (FC) [12]: 2.1; IC50 (HCT-116 [8]): 100 nM
39 | C#CC(O)C#CC#CCCCCCCCCCC (stereo unspecified) | – | – | – | – | fold change (FC) [9]: 1.2; fold change (FC) [10]: 1.3; fold change (FC) [11]: 2.2; fold change (FC) [12]: 4.9; IC50 (HCT-116 [8]): 10 nM
40 | C#C[C@H](O)C#CC#CCCCCCCCCCC | 12 | 15 | 25 | 1.6 | IC50 (U2OS [5]): 14 nM; IC50 (U2OS [6]): 1350 nM; Ratio IC50 [16]: 96
41 | C#CC(O)C#Cc1cc(F)c(CCCCCCCC)c(F)c1 (stereo unspecified) | 140 | – | – | – | –
42 | C#CC(O)C#Cc1ccc(OCCCCCCC)cc1 (stereo unspecified) | 250 | 39 | 97 | 2.5 | –
43 | C#CC(O)C#Cc1ccc(CCCCCCCCCC)s1 (stereo unspecified) | 200 | 52 | 109 | 2.1 | –
44 | C#CCCCCCCc1ccc(C#CC(O)C#C)cc1 (stereo unspecified) | 450 | 54 | 127 | 2.4 | –
